Measured values collected from several papers.
Protocols differ between the studies behind these lines. pEC50, pIC50: −log10 of the molar value.
Cell line: MCF7
Read-out: cell growth or viability

CC(=O)c1nn(-c2ccc(C)cc2)/c(=N/N=C(\C)c2ccc(NC(=O)c3ccccc3)cc2)s1 — viability (MTT; 5 µM): 6.47%
CN(C)C(=O)c1cc2cnc(Nc3ccc(N4CCNCC4)cn3)nc2n1C1CCCC1 — pEC50 (5 days): 7.00
O=C(Nc1ccccc1)Nc1ccc(Oc2nnc(-c3ccc(Cl)cc3)c3ccccc23)cc1 — viability (MTT; 0.312 µM; 24 h): 11.3%
Cc1ccc(-c2cc(-c3ccc(Cl)cc3)c3c(=O)[nH]c(=O)[nH]c3n2)cc1 — pIC50 (MTT; 48 h): 5.01
Cc1nc(NC(=O)N2CCC[C@H]2C(N)=O)sc1-c1ccnc(C(C)(C)C(F)(F)F)c1 — pEC50 (5 days): 6.75
C[C@@H]1CC[C@@H]([C@](C)(O)CNCc2ccccc2)[C@H](OCc2ccccc2)C1 — inhibition (MTT; 30 µM; 72 h): 98%
CC(=NNC(=O)c1ccccc1O)c1ccc(Nc2nnc(-c3ccc(Cl)cc3)c3ccccc23)cc1 — viability (MTT; 0.312 µM; 24 h): 99.3%
C[C@@H]1CC[C@@H]([C@@](O)(CNCc2cccc3ccccc23)COCc2ccccc2)[C@H](OCc2ccccc2)C1 — inhibition (MTT; 10 µM; 72 h): 82.9%
CC(=NNC(N)=S)c1ccc(Nc2nnc(-c3ccc(Cl)cc3)c3ccccc23)cc1 — cell death (MTT; 0.156 µM): 49.5%
CC(=O)Nc1ccc(/C(C)=N/N=c2\sc(C(C)=O)nn2-c2ccc(C)cc2)cc1 — viability (MTT; 2.5 µM): 34.6%
CC(=NNC(=O)c1ccccc1Br)c1ccc(Nc2nnc(-c3ccc(Cl)cc3)c3ccccc23)cc1 — cell death (MTT; 0.625 µM): 24.1%
CC(=O)c1nn(-c2ccccc2Cl)/c(=N/N=C(\C)c2ccc(NC(=O)c3ccccc3)cc2)s1 — viability (MTT; 78 nM): 47.5%
COC(=O)COc1c(Cc2cc(C(C)(C)CC(C)(C)C)cc(-n3nc4ccccc4n3)c2OCC(=O)OC)cc(C(C)(C)CC(C)(C)C)cc1-n1nc2ccccc2n1 — GI50 (MTT): 3.18 µM
COc1cc2ncnc(Nc3ccc4c(c3)/C(=C/c3cccc(Cl)c3)C(=O)N4C)c2cc1OC — pIC50 (MTT): 5.34
COc1ccc(-c2cc(-c3ccc(C)cc3)nc3[nH]c(=O)[nH]c(=O)c23)cc1OC — pIC50 (MTT; 48 h): 4.58
CC(=O)Nc1ccc(Oc2nnc(-c3ccc(Cl)cc3)c3ccccc23)cc1 — viability (MTT; 0.625 µM; 24 h): 4.91%
COc1ccc(-c2cc(-c3ccc(Br)cc3)c3c(=O)[nH]c(=O)[nH]c3n2)cc1 — pIC50 (MTT; 48 h): 5.00
O=C(Nc1ccc(Oc2nnc(-c3ccc(Cl)cc3)c3ccccc23)cc1)c1cccc([N+](=O)[O-])c1 — viability (MTT; 0.625 µM; 24 h): 9.78%
COc1cc2ncnc(Nc3ccc4c(c3)/C(=C/c3ccccc3)C(=O)N4)c2cc1OC — pIC50 (MTT): 4.73
COc1ccc(COC[C@@](O)(CNCc2ccc(F)cc2)[C@@H]2CC[C@@H](C)C[C@H]2OCc2ccc(OC)cc2)cc1 — inhibition (MTT; 10 µM; 72 h): 94.5%
COc1ccc(-c2cc(-c3ccc(Cl)cc3)c3c(=O)n(C)c(=O)n(C)c3n2)cc1 — pIC50 (MTT; 48 h): 4.84
O=C(CCn1c(=O)ccc2ccccc21)N1CCOCC1 — inhibition (MTT; 100 µM; 48 h): 90.5%
Cc1ccc(-c2cc(-c3ccc(N(C)C)cc3)c3c(=O)[nH]c(=O)[nH]c3n2)cc1 — pIC50 (MTT; 48 h): 5.00
COc1ccc(COC[C@@](O)(CNCc2ccccc2)[C@@H]2CC[C@@H](C)C[C@H]2OCc2ccc(OC)cc2)cc1 — inhibition (MTT; 30 µM; 72 h): 102%
CCOC(=O)c1nn(-c2cccc(Cl)c2)/c(=N/N=C(\C)c2ccc(NC(=O)c3ccccc3)cc2)s1 — viability (MTT; 1.25 µM): 2.59%
CO[C@H]1C[C@@H]2CC[C@@H](C)[C@@](O)(O2)C(=O)C(=O)N2CCCC[C@H]2C(=O)O[C@H]([C@H](C)C[C@@H]2CC[C@@H](OCCO)[C@H](OC)C2)CC(=O)[C@H](C)/C=C(\C)[C@@H](O)[C@@H](OC)C(=O)[C@H](C)C[C@H](C)/C=C/C=C/C=C/1C — pEC50 (5 days): 8.85
C[C@@H]1CC[C@@H]([C@](O)(CNCc2ccc(F)cc2)COCc2ccc(F)cc2)[C@H](OCc2ccc(F)cc2)C1 — inhibition (MTT; 10 µM; 72 h): 93.7%
O=C(Nc1ccc(Oc2nnc(-c3ccc(Cl)cc3)c3ccccc23)cc1)c1ccccc1 — cell death (MTT; 2.5 µM): 93.4%
C[C@@H]1CC[C@@H]([C@](C)(O)CNCc2cccc3ccccc23)[C@H](OCc2ccccc2)C1 — inhibition (MTT; 10 µM; 72 h): 61.5%
Cc1ccc(-c2cc(-c3c(Cl)cccc3Cl)c3c(=O)[nH]c(=O)[nH]c3n2)cc1 — pIC50 (MTT; 48 h): 4.41
C[C@@H]1CC[C@@H]([C@](O)(CNCc2ccccc2)COCc2ccc(F)cc2)[C@H](OCc2ccc(F)cc2)C1 — inhibition (MTT; 10 µM; 72 h): 95.7%
C=CC(=O)NC1CCN(c2ncc3ncnc(Nc4ccc(Oc5ccc6c(c5)ncn6C)c(C)c4)c3n2)CC1 — pEC50: 5.28
